# The source made the active and inactive calls. The calls are words filed in the database; no cut-off is given here.
# Tests used:
# Mus musculus [1] = assay: Inhibition of carrageenan-induced paw edema in Swiss albino mouse at 100 mg/kg, po after 270 mins relative to control; format: functional; details: 4.5 h
# How it was run: (§1)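 Oral dosing in 0.5% CMC; vehicle to controls. Then carrageenan (0.5 mg/25 ll, freshly suspended in 154 mM saline) injected into the right hind paw subplantar tissue; saline into the left paw. Right-left footpad thickness difference measured by dial gauge calliper every 90 min over 6 h. Inhibition % is relative to vehicle control. n = 6; mean ± SEM.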
# Mus musculus [2] = assay: Inhibition of p-benzoquinone-induced writhing in Swiss albino mouse at 25 mg/kg, po relative to control; format: functional
# How it was run: (§2)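 Mice, n = 6 per group, dosed orally with a suspension in 0.5% sodium CMC. 60 min later, 0.1 ml/10 g of 2.5% […] p-benzoquinone in distilled water given ip. Abdominal writhes counted per animal for 15 min, starting 5 min after injection. Expressed as % change in mean writhing count versus vehicle controls.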
# Mus musculus [3] = assay: Inhibition of p-benzoquinone-induced writhing in Swiss albino mouse at 200 mg/kg, po relative to control; format: functional; how it was run: as §2
# Mus musculus [4] = assay: Inhibition of carrageenan-induced paw edema in Swiss albino mouse at 25 mg/kg, po after 180 mins relative to control; format: functional; details: 3 h; how it was run: as §1
# Mus musculus [5] = assay: Antiinflammatory activity against carrageenan-induced paw edema in Swiss albino mouse assessed as swelling thickness at 200 mg/kg, po after 90 mins; format: functional; how it was run: as §1
# Mus musculus [6] = assay: Analgesic activity against p-benzoquinone-induced abdominal constriction in Swiss albino mouse assessed as number of writhings at 100 mg/kg, po; format: functional, Abdomen
# How it was run: (§3)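 Test samples given orally in 0.5% CMC; vehicle to controls. 60 min later, 2.5% (v/v) p-benzoquinone in distilled water, 0.1 ml/10 g, given i.p. Mice housed singly; writhes counted for 15 min starting 5 min after injection. Activity is % change from vehicle controls. n = 6; mean ± SEM.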
# Mus musculus [7] = assay: Antiinflammatory activity against carrageenan-induced paw edema in Swiss albino mouse assessed as swelling thickness at 100 mg/kg, po after 270 mins; format: functional; how it was run: as §1
# Mus musculus [8] = assay: Acute toxicity in Swiss albino mouse assessed as lethal effect at 100 mg/kg/day, po after 72 hrs; format: organism-based; parameters: route oral; details: in vivo
# How it was run: (§4)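 Oral single dose suspended in 0.5% carboxymethylcellulose, given after a 24 h fast; food and water returned 1 h after dosing. Vehicle-only controls. Mice observed at 1 h, then once daily for 72 h, for toxic signs and mortality.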
# Mus musculus [9] = assay: Gastric-ulcerogenic effect in Swiss albino mouse assessed as lesions at 100 mg/kg, po; format: functional, organism-based; parameters: dose 100 mg/kg
# How it was run: (§5)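 Mice killed under deep ether anesthesia 3 h after the writhing test; the oral dose in 0.5% CMC was the one used in that test. Stomachs removed, opened along the great curvature and examined under a dissecting microscope for lesions or bleeding. Reported as ratio of ulceration; n = 6.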
# Mus musculus [10] = assay: Antiinflammatory activity against carrageenan-induced paw edema in Swiss albino mouse assessed as swelling thickness at 25 mg/kg, po after 180 mins; format: functional; how it was run: as §1
# Mus musculus [11] = assay: Inhibition of carrageenan-induced paw edema in Swiss albino mouse at 200 mg/kg, po after 180 mins relative to control; format: functional; details: 3 h; how it was run: as §1
# Mus musculus [12] = assay: Antiinflammatory activity against carrageenan-induced paw edema in Swiss albino mouse assessed as swelling thickness at 25 mg/kg, po after 360 mins; format: functional; how it was run: as §1
# Mus musculus [13] = assay: Antiinflammatory activity against carrageenan-induced paw edema in Swiss albino mouse assessed as swelling thickness at 50 mg/kg, po after 270 mins; format: functional; how it was run: as §1
# Mus musculus [14] = assay: Acute toxicity in Swiss albino mouse assessed as lethal effect at 50 mg/kg/day, po after 72 hrs; format: organism-based; parameters: route oral; details: in vivo; how it was run: as §4
# Mus musculus [15] = assay: Antiinflammatory activity against carrageenan-induced paw edema in Swiss albino mouse assessed as swelling thickness at 200 mg/kg, po after 360 mins; format: functional; how it was run: as §1
# Mus musculus [16] = assay: Antiinflammatory activity against carrageenan-induced paw edema in Swiss albino mouse assessed as swelling thickness at 50 mg/kg, po after 90 mins; format: functional; how it was run: as §1
# Mus musculus [17] = assay: Acute toxicity in Swiss albino mouse assessed as lethal effect at 25 mg/kg/day, po after 72 hrs; format: organism-based; parameters: route oral; details: in vivo; how it was run: as §4
# Mus musculus [18] = assay: Inhibition of carrageenan-induced paw edema in Swiss albino mouse at 50 mg/kg, po after 360 mins relative to control; format: functional; details: 6 h
# How it was run: (§6)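 Mice, n = 6 per group. Test agent given orally as a suspension in 0.5% sodium CMC in distilled water; controls received vehicle only. Afterwards, 0.5 mg/25 ll carrageenan in saline (154 mM NaCl) injected subplantar into the right hind paw, saline into the left. Right-minus-left footpad thickness measured by dial gauge caliper every 90 min for 6 h. Inhibition is relative to vehicle-control group means.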
# Mus musculus [19] = assay: Inhibition of carrageenan-induced paw edema in Swiss albino mouse at 200 mg/kg, po after 360 mins relative to control; format: functional; details: 6 h; how it was run: as §1
# Mus musculus [20] = assay: Inhibition of carrageenan-induced paw edema in Swiss albino mouse at 200 mg/kg, po after 90 mins relative to control; format: functional; details: 1.5 h; how it was run: as §1
# Mus musculus [21] = assay: Inhibition of carrageenan-induced paw edema in Swiss albino mouse at 50 mg/kg, po after 180 mins relative to control; format: functional; details: 3 h; how it was run: as §1
# Mus musculus [22] = assay: Inhibition of p-benzoquinone-induced writhing in Swiss albino mouse at 100 mg/kg, po relative to control; format: functional; how it was run: as §2
# Mus musculus [23] = assay: Antiinflammatory activity against carrageenan-induced paw edema in Swiss albino mouse assessed as swelling thickness at 100 mg/kg, po after 90 mins; format: functional; how it was run: as §1
# Mus musculus [24] = assay: Analgesic activity against p-benzoquinone-induced abdominal constriction in Swiss albino mouse assessed as number of writhings at 50 mg/kg, po; format: functional, Abdomen; how it was run: as §3
# Mus musculus [25] = assay: Antiinflammatory activity against carrageenan-induced paw edema in Swiss albino mouse assessed as swelling thickness at 50 mg/kg, po after 360 mins; format: functional; how it was run: as §1
# Mus musculus [26] = assay: Inhibition of carrageenan-induced paw edema in Swiss albino mouse at 50 mg/kg, po after 270 mins relative to control; format: functional; details: 4.5 h; how it was run: as §6
# Mus musculus [27] = assay: Inhibition of carrageenan-induced paw edema in Swiss albino mouse at 50 mg/kg, po after 90 mins relative to control; format: functional; details: 1.5 h; how it was run: as §6
# Mus musculus [28] = assay: Inhibition of carrageenan-induced paw edema in Swiss albino mouse at 100 mg/kg, po after 180 mins relative to control; format: functional; details: 3 h; how it was run: as §1
# Mus musculus [29] = assay: Inhibition of carrageenan-induced paw edema in Swiss albino mouse at 25 mg/kg, po after 270 mins relative to control; format: functional; details: 4.5 h; how it was run: as §1
# Mus musculus [30] = assay: Antiinflammatory activity against carrageenan-induced paw edema in Swiss albino mouse assessed as swelling thickness at 200 mg/kg, po after 180 mins; format: functional; how it was run: as §1
# Mus musculus [31] = assay: Antiinflammatory activity in Swiss albino mouse assessed as inhibition of carrageenan-induced paw edema at 50 mg/kg, po; format: functional
# Mus musculus [32] = assay: Inhibition of carrageenan-induced paw edema in Swiss albino mouse at 25 mg/kg, po after 90 mins relative to control; format: functional; details: 1.5 h; how it was run: as §1
# Mus musculus [33] = assay: Antiinflammatory activity against carrageenan-induced paw edema in Swiss albino mouse assessed as swelling thickness at 100 mg/kg, po after 360 mins; format: functional; how it was run: as §1
# Mus musculus [34] = assay: Gastric-ulcerogenic effect in Swiss albino mouse assessed as lesions at 25 mg/kg, po; format: functional, organism-based; parameters: dose 25 mg/kg; how it was run: as §5
# Mus musculus [35] = assay: Analgesic activity against p-benzoquinone-induced abdominal constriction in Swiss albino mouse assessed as number of writhings at 200 mg/kg, po; format: functional, Abdomen; how it was run: as §3
# Mus musculus [36] = assay: Inhibition of carrageenan-induced paw edema in Swiss albino mouse at 100 mg/kg, po after 360 mins relative to control; format: functional; details: 6 h; how it was run: as §1
# Mus musculus [37] = assay: Gastric-ulcerogenic effect in Swiss albino mouse assessed as lesions at 50 mg/kg, po; format: functional, organism-based; parameters: dose 50 mg/kg; how it was run: as §5
# Mus musculus [38] = assay: Antiinflammatory activity against carrageenan-induced paw edema in Swiss albino mouse assessed as swelling thickness at 25 mg/kg, po after 270 mins; format: functional; how it was run: as §1
# Mus musculus [39] = assay: Inhibition of carrageenan-induced paw edema in Swiss albino mouse at 200 mg/kg, po after 270 mins relative to control; format: functional; details: 4.5 h; how it was run: as §1
# Mus musculus [40] = assay: Antiinflammatory activity against carrageenan-induced paw edema in Swiss albino mouse assessed as swelling thickness at 100 mg/kg, po after 180 mins; format: functional; how it was run: as §1
# Mus musculus [41] = assay: Inhibition of p-benzoquinone-induced writhing in Swiss albino mouse at 50 mg/kg, po relative to control; format: functional; how it was run: as §2
# Mus musculus [42] = assay: Antiinflammatory activity against carrageenan-induced paw edema in Swiss albino mouse assessed as swelling thickness at 200 mg/kg, po after 270 mins; format: functional; how it was run: as §1
# Mus musculus [43] = assay: Inhibition of carrageenan-induced paw edema in Swiss albino mouse at 25 mg/kg, po after 360 mins relative to control; format: functional; details: 6 h; how it was run: as §1
# Mus musculus [44] = assay: Inhibition of carrageenan-induced paw edema in Swiss albino mouse at 100 mg/kg, po after 90 mins relative to control; format: functional; details: 1.5 h; how it was run: as §1
# Mus musculus [45] = assay: Acute toxicity in Swiss albino mouse assessed as lethal effect at 200 mg/kg/day, po after 72 hrs; format: organism-based; parameters: route oral; details: in vivo; how it was run: as §4
# Mus musculus [46] = assay: Antiinflammatory activity against carrageenan-induced paw edema in Swiss albino mouse assessed as swelling thickness at 25 mg/kg, po after 90 mins; format: functional; how it was run: as §1
# Mus musculus [47] = assay: Analgesic activity against p-benzoquinone-induced abdominal constriction in Swiss albino mouse assessed as number of writhings at 25 mg/kg, po; format: functional, Abdomen; how it was run: as §3
# Mus musculus [48] = assay: Antiinflammatory activity against carrageenan-induced paw edema in Swiss albino mouse assessed as swelling thickness at 50 mg/kg, po after 180 mins; format: functional; how it was run: as §1
smiles,measurement,setting,value
CCS(=O)(=O)c1nc(-c2ccccc2Cl)n[nH]1,inhibition in vivo at 100 mg/kg,Mus musculus [1],40.5%
same,inhibition in vivo at 25 mg/kg,Mus musculus [2],25.7%
same,inhibition in vivo at 200 mg/kg,Mus musculus [3],10.7%
same,inhibition in vivo at 25 mg/kg,Mus musculus [4],8.4%
same,Activity,Mus musculus [5],43.1 10^-2mm
same,Activity,Mus musculus [6],23.4
same,Activity,Mus musculus [7],35 10^-2mm
same,Activity,Mus musculus [8],Non-toxic
same,Activity,Mus musculus [9],Active
same,Activity,Mus musculus [10],54.4 10^-2mm
same,inhibition in vivo at 200 mg/kg,Mus musculus [11],22.9%
same,Activity,Mus musculus [12],61.5 10^-2mm
same,Activity,Mus musculus [13],41.4 10^-2mm
same,Activity,Mus musculus [14],Non-toxic
same,Activity,Mus musculus [15],56.5 10^-2mm
same,Activity,Mus musculus [16],36.2 10^-2mm
same,Activity,Mus musculus [17],Non-toxic
same,inhibition in vivo at 50 mg/kg,Mus musculus [18],43.8%
same,inhibition in vivo at 200 mg/kg,Mus musculus [19],21.5%
same,inhibition in vivo at 200 mg/kg,Mus musculus [20],18.9%
same,inhibition in vivo at 50 mg/kg,Mus musculus [21],39.7%
same,inhibition in vivo at 100 mg/kg,Mus musculus [22],50.5%
same,Activity,Mus musculus [23],29.8 10^-2mm
same,Activity,Mus musculus [24],23.4
same,Activity,Mus musculus [25],40.5 10^-2mm
same,inhibition in vivo at 50 mg/kg,Mus musculus [26],36.1%
same,inhibition in vivo at 50 mg/kg,Mus musculus [27],31.9%
same,inhibition in vivo at 100 mg/kg,Mus musculus [28],34.4%
same,inhibition in vivo at 25 mg/kg,Mus musculus [29],8.8%
same,Activity,Mus musculus [30],45.8 10^-2mm
same,inhibition in vivo at 50 mg/kg,Mus musculus [31],37.9%
same,inhibition in vivo at 25 mg/kg,Mus musculus [32],11.3%
same,Activity,Mus musculus [33],38.5 10^-2mm
same,Activity,Mus musculus [34],Active
same,Activity,Mus musculus [35],45.9
same,inhibition in vivo at 100 mg/kg,Mus musculus [36],44%
same,Activity,Mus musculus [37],Active
same,Activity,Mus musculus [38],59.1 10^-2mm
same,inhibition in vivo at 200 mg/kg,Mus musculus [39],19.9%
same,Activity,Mus musculus [40],33.8 10^-2mm
same,inhibition in vivo at 50 mg/kg,Mus musculus [41],54.5%
same,Activity,Mus musculus [42],51.9 10^-2mm
same,inhibition in vivo at 25 mg/kg,Mus musculus [43],14.6%
same,inhibition in vivo at 100 mg/kg,Mus musculus [44],33.4%
same,Activity,Mus musculus [45],Non-toxic
same,Activity,Mus musculus [46],47.2 10^-2mm
same,Activity,Mus musculus [47],38.2
same,Activity,Mus musculus [48],35.8 10^-2mm

# Reference: ChEMBL document CHEMBL1142894, “Preparation of 5-aryl-3-alkylthio-l,2,4-triazoles and corresponding sulfones with antiinflammatory-analgesic activity” (Bioorg Med Chem, 2007)
